Tested on: MS2 coat protein
Experiment: apparent Kd, MS2 coat protein; higher = weaker binding; RNA-MaP array; FMN 200 µM where present
Summary of the method: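 Designs were transcribed by stalled E. coli RNA polymerase on Illumina sequencing-chip clusters. They were titrated with SNAP-549-labelled MS2 coat protein from 0.7 or 1.5 nM, doubling to 3 µM, in 100 mM Tris-HCl pH 7.5, 80 mM KCl, 4 mM MgCl2, BSA, DTT, yeast tRNA and Tween-20, without and then with constant ligand. The apparent Kd is the median of filtered per-cluster fits after normalisation of green signal to red-channel RNA signal and control-cluster median Fmax.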

[1] = designed as: ON switch for flavin mononucleotide, no ligand
[2] = ligand present: flavin mononucleotide, designed as: ON switch for flavin mononucleotide
[3] = designed as: OFF switch for flavin mononucleotide, no ligand
[4] = ligand present: flavin mononucleotide, designed as: OFF switch for flavin mononucleotide

Sequence | apparent Kd [1] | apparent Kd [2] | apparent Kd [3] | apparent Kd [4]
AAAAAAAAAACUCAGGAUAUAGAUCGUUGAACAUGAGGAUCACCCAUGUAGUGAAAAGCGAAAAACUAGAAGGGAGGAAAAAAAAA | 28.9 nM | 19.8 nM | – | –
AAAAAAAAAGUAGAGGAUAUCCGAGUGGUAACAUGAGGAUCACCCAUGUGAAGAAAGGAAGAUGAGGAGAAGGCUACAAAAAAAAA | 47.5 nM | 21.9 nM | – | –
AAAAAAAAGGGUGAGGAUAUCGAAAAAAAAACAUGAGGAUCACCCAUGUGAAAAAAAAAAAAAUGCGAGAAGGCACUAAAAAAAAA | 151 nM | 45.6 nM | – | –
AAAAAACAUGAGGAUCACCCAUGUAAAAAAAAUAGAGGAUAUGGGUGAUCCAAAAAAAAACCAGAAGGCUAAAAAA | 18.2 nM | 16.6 nM | – | –
AAAAAACAUGAGGAUCACCCAUGUAAAAAAAUCACAGGAUAUAAGGUCGCGAAAGCGACCUUAGAAGGGUGAUCCU | 20.1 nM | 20.1 nM | – | –
AAAAAACAUGAGGAUCACCCAUGUCAGGAUAUCCUAAAAAAAAAAAAAAAAAAAAAAAGGAGAAGGGACAUAAA | – | – | 119 nM | 309 nM
AAAAAACAUGAGGAUCACCCAUGUCAGGAUAUCUGGAGAAACGGAAAGAAAAAGAAACGGAGAAGGGACAUAAA | – | – | 41.1 nM | 48 nM
AAAAAACAUGAGGAUCACCCAUGUCUUCGGACAUGAGGAUAUGUACAGACUUCGGUCUGUACAGAAGGCAUGUCAA | 166 nM | 23.2 nM | – | –
AAAAAACAUGAGGAUCACCCAUGUGAGGAUAUCACUAGUCAGUCCUCAGAGUGAGUACUGAGAAGGCACAUAAA | – | – | 86.9 nM | 54.3 nM
AAAAAACAUGAGGAUCACCCAUGUGAGGAUAUCUGUAUCCAAAAGGAAGUGUAGGAUCAGAGAAGGCACUAGGA | – | – | 68.1 nM | 123 nM
AAAAAGCGAGGAUAUACAUGAGGAUCACCCAUGUCAAAAAAAUAGAAAAAAAUAAAAAGUAGAAGGCGCAAAAA | – | – | 58.8 nM | 58.4 nM
AAAAAGCGAGGAUAUGCAUAAGGACCCGGGAGGGAAAUCAAACAUGAGGAUCACCCAUGUAGAAGGCGCAAAAA | – | – | 16.1 nM | 23.3 nM
AAAAAGGGAGGAUAUACAUGAGGAUCACCCAUGUAAAAAAAAACAAAAAAAAAAAAAAGUAGAAGGCCCAAAAA | – | – | 54.8 nM | 47.8 nM
AAAAAGGUAGGAUAUACGAGGAGAAAUAAUAAAUAAAUAAAACAUGAGGAUCACCCAUGUAGAAGGACCAAAAA | – | – | 26.1 nM | 26.8 nM
AAAAAGUCAGGAUAUACAUGAGGAUCACCCAUGUAAAAAAAAGGGAAAAAAAAAAAGGGUAGAAGGGACGAAAA | – | – | 37.8 nM | 33 nM
AAAAAUGGAGGAUAUACAUGAGGAUCACCCAUGUGUGGCUAUACUAUGUGCUCUUCAGGUAGAAGGCCAAAAAA | – | – | 42.6 nM | 201 nM
AAAACACAUGAGGAUCACCCAUGUGAGGAUAUGUUCAUUGUGAGCAAACUUAUGAUGAACAGAAGGCACAUAAA | – | – | 45.5 nM | 50.7 nM
AAAACAUGAGGAUCACCCAUGUAAAGAUCAGUUAAUAGAGGUGAGGAUAUACGAACUUAAAGGUAGUAGAAGGCACUGGGUACA | 35.9 nM | 30 nM | – | –
AAAACAUGAGGAUCACCCAUGUAAAGAUCGGUUAAUAGAGGUGAGGAUAUACGAACUUUUGGGUAGUAGAAGGCACUGGGUACA | 58.1 nM | 44 nM | – | –

Sequence | apparent Kd [1] | apparent Kd [2] | apparent Kd [3] | apparent Kd [4]
AAAACGUGAGGAUAUCCAAUAUAUGACAUGAGGAUCACCCAUGUUUCCACUCGUACCUCCGGAGAAGGCACAAUUU | – | – | 51.2 nM | 41.7 nM
AAAAUCAAAUCAGGAUAUUCAUACACUACAUACGGAGAAGGGAUACAAUCAUGAGGACAUGAGGAUCACCCAUGUUGUGACCAU | 102 nM | 54.8 nM | – | –
AAAAUCAAUGCAGGAUAUACAUGAGGAUCACCCAUGUAGGUUGACCCUAAUACGGGCGAUUUGCAGUAGAAGGGCAAGAAGAAA | – | – | 50.7 nM | 63.4 nM
AAAAUCUAUACAGGAUAUCCAUACGCUGCAUACGGAGAAGGGUAACAAUCAUGAGGACAUGAGGAUCACCCAUGUUGUGACCAU | 232 nM | 76.1 nM | – | –
AAACACAAACAUGAGGAUCACCCAUGUUAUGAAAAUACUGGGAGAAGGGCGAUUGCAAAGCAAUCGCAGGAUAUUCGUAUUGUG | 76.7 nM | 16.1 nM | – | –
AAACACGGACAUGAGGAUCACCCAUGUGGCGAAAGCCUUGGAAGAAGGCCGAUUGCAAAGCAAUCGGAGGAUAUUCAUACCGUG | – | 5.57 nM | – | –
AAACAUGUCCGAGGAUAUCUGGAAACAUUUUCAAGAGAAGGCGGACAUGAGGAUCACCCAUGUCUCUCCUCAUCAAAUCCAAGC | – | – | 8.2 nM | 44.9 nM
AAACAUGUCCGAGGAUAUCUGGAAACAUUUUCAAGAGAAGGCGGACAUGAGGAUCACCCAUGUCUCUCCUCAUCAACUACAAAC | – | – | 8.57 nM | 53.2 nM
AAACAUGUCCGAGGAUAUCUGGAAAUAUUUCCAAGAGAAGGCGGACAUGAGGAUCACCCAUGUCUCUCCUCAUCAAAUCCAAGU | – | – | 9.36 nM | 73.3 nM
AAACCGUGUGGAGGAUAUGCAGUUGAGGUGAGGCGGCAGCUCUAUACGACAGCAGAAGGCCACAUGAGGAUCACCCAUGUAGGU | – | – | 107 nM | 326 nM
AAACUCAUUGUCAGGAUAUGUAUUGAAGGAAUCGGACAGAAGGGACAUGAGGAUCACCCAUGUUACUAAGACCC | – | – | 25.9 nM | 74.3 nM
AAAGACAGACAUGAGGAUCACCCAUGUUAUGAAGAUACUGGGAGAAGGGCGAUUGCAAAGCAAUCGCAGGAUAUUCGUAUUGUC | 92.2 nM | 15.6 nM | – | –
AAAGCUGAAGGAUAUACUUGGAAAAAAAAAAAAAAAAAAAAACAUGAGGAUCACCCAUGUAGAAGGUCAGAUAA | – | – | 48.2 nM | 39.8 nM
AAAGGAUCAGGAUAUGCGUGGAAAAAGUGUAUUCAAAAAAAACAUGAGGAUCACCCAUGUAGAAGGGAUCCAAA | – | – | 182 nM | 657 nM
AAAGGCCGAGGAUAUACAUGAGGAUCACCCAUGUGGACUCUGCAGAAUUGAUACCUAGGUAGAAGGUGGACCGG | – | – | 14.9 nM | 15.2 nM
AAAGGUUGAGGAUAUGCGUGGAAAAAGUGUAUUCAAAAAAAACAUGAGGAUCACCCAUGUAGAAGGCGACCAAA | – | – | 93.6 nM | 245 nM
AAAGUCUAUUGAGGAUAUCGUUAUCAAAGAUAAUGAGAAGGCAAACAAUCAUGAGGACAUGAGGAUCACCCAUGUUGUGACCAU | 22.3 nM | 13.4 nM | – | –
AAAUAACAUGAGGAUCACCCAUGUCCGCGCCAUCAAGGAUAUGGGUGCCGGCUAGGUCAGCUAGAAGGUGGUGGUG | 28.8 nM | 34.5 nM | – | –
AAAUAACAUGUAGGAUAUGCAGCAUUAACCAUCGCAGAAGGACAUGAGGAUCACCCAUGUGGCGAUACAAUGCAAUAAGGGAAU | – | – | 16.2 nM | 40.7 nM

Sequence | apparent Kd [1] | apparent Kd [2] | apparent Kd [3] | apparent Kd [4]
AAAUAGCGAGGAUAUACAUGAGGAUCACCCAUGUGGACUGAUGUAGCAUGUUUCAGUGGUAGAAGGUGCUCAAA | – | – | 112 nM | 100 nM
AAAUAGCUUGAGGAUAUUGGAUUGGAUUCAGUGCGAGAAGGCAAGACAUGAGGAUCACCCAUGUUGUGUUGGGA | – | – | 47.2 nM | 90 nM
AAAUAUAAUGAGGAUAUCGUACUGGAUAUAGUGCGAGAAGGCAUUACAUGAGGAUCACCCAUGUUUUGUUGGGA | – | – | 30.8 nM | 89.5 nM
AAAUCUUACGAAGGAUAUACAAACAUGAGGAUCACCCAUGUGUGUUUCGUGUAACUGAAAUUCGGGUAGAAGGUCGUAGACAUA | – | – | 24.3 nM | 15 nM
AAAUUAGUUGUAGGAUAUCGGUCGAACAUCUCACGAGAAGGGCAACAUGAGGAUCACCCAUGUAGGUCGCCUACGUAAGAUCGC | – | – | 5.84 nM | 6.71 nM
AAAUUGACGGGACAUGAGGAUCACCCAUGUGCUAGCCGGACCAGAAGGGCAGCCGGCACGUGGUUGCAGGAUAUGGCCGUCGCA | 154 nM | 151 nM | – | –
AAAUUGCUAGAGGAUAUCGGAUAGGAUCUAUUGCGAGAAGGUUGGACAUGAGGAUCACCCAUGUUCUGUUGGGA | – | – | 25.8 nM | 25.8 nM
AAAUUGGUAGAGGAUAUCGGAUAGGAUUUAUUGCGAGAAGGCUGCACAUGAGGAUCACCCAUGUUCUGUUGGGA | – | – | 201 nM | 280 nM
AAAUUUAACGAAGGAUAUACUAACAUGAGGAUCACCCAUGUGUGCUUCGUGUUGCUGAAAUUCGGGUAGAAGGUCGUAUACAUA | – | – | 54.8 nM | 145 nM
AAAUUUAACGAAGGAUAUGCUGACAUGAGGAUCACCCAUGUGUGCCUUGUGUUACUGACUCGGAAGCAGAAGGUCGUAUACAUA | – | – | 400 nM | 552 nM
AAAUUUAACGAAGGAUAUGGUUACAUGAGGAUCACCCAUGUGUGCCUUGUGAUUUUGUUUAAGUUCCAGAAGGUCGUAUACAUA | – | – | 26.4 nM | 168 nM
AACAAGCAAGGAUAUACAUGAGGAUCACCCAUGUCGUCUAAACGUACAUGCUACUCUUGUAGAAGGUGCAAAAU | – | – | 129 nM | 537 nM
AACAGCUCGUCAGGAUAUAUUAUAUUUAUAUGGCUGAAUGUACAUGAGGAUCACCCAUGUAGUUUGUAGAAGGGACGAGCUGAA | – | – | 11.6 nM | 18.9 nM
AACAGGACAGGAUAUACAUGAGGAUCACCCAUGUGAGAAUUAAGCAGCGUACCACACAGUAGAAGGGUCAUGGA | – | – | 46.7 nM | 40 nM
AACAGGUUCACAUGAGGAUCACCCAUGUUAGCCUAACGUAGGAGAAGGGCGGUAGCUGGGCUGACGUAGGAUAUCCUACUGUGA | 10 nM | 5.79 nM | – | –
AACAGUACAGGAUAUACAUGAGGAUCACCCAUGUGAAGAAUAAGUGGCGUACCACAAAGUAGAAGGGUACUGGA | – | – | 29.3 nM | 120 nM
AACAGUACAGGAUAUACAUGAGGAUCACCCAUGUGAGCUUUAAGUGCCGUAGCACAAAGUAGAAGGGUACUGGA | – | – | 24.4 nM | 91.8 nM
AACAGUAGAGGAUAUACAUGAGGAUCACCCAUGUGAUAAUUACGUGGCGUACCACGAUGUAGAAGGCUACUGGA | – | – | 144 nM | 36.2 nM

From the EternaBench riboswitch data
